In brackets after ≈: the same amount, converted by molar mass.
Tests used:
Enterococcus faecium [1] = experiment: Antimicrobial activity against vancomycin-resistant Enterococcus faecium clinical isolate 1100440 by CLSI-based broth microdilution assay; type: functional
Enterococcus faecium [2] = experiment: Antimicrobial activity against vancomycin-resistant Enterococcus faecium ATCC 700221 assessed as bacterial growth inhibitions by CLSI protocol based microdilution method; type: functional
Staphylococcus aureus [3] = experiment: Antibiofilm activity against Staphylococcus aureus ATCC 25923 assessed as destruction of biofilm formation at 1 times MIC after 24 hrs by crystal violet staining based assay relative to control; type: functional
Outline: (§1)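 Overnight culture brought to 0.5 McFarland in PBS, diluted 1:100 in CAMHB with 1% glucose. Inhibition: cells plus compound (in DMSO) at 2x, 1x, 0.5xMIC, 24 h at 35 °C, triplicate. Destruction: 24 h biofilm grown without drug, washed, fresh medium with compound, further 24 h. Then washed, dried, 0.1% crystal violet, solubilized in 33% acetic acid, OD 620 nm. Controls are DMSO-only and broth-only wells.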

Staphylococcus aureus [4] = experiment: Inhibition of RNA synthesis in Staphylococcus aureus ATCC 29213 at 0.25 times MIC measured by liquid scintillation counter; type: functional
Outline: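 Early-exponential cells in CAMHB added to drug (40x stock) in triplicate, with a no-drug control. After 30 min pre-incubation at room temperature, [3H]thymidine 3.0 µCi/tube (DNA) or [3H]uridine 0.5 µCi/tube (RNA) added for 30 min at room temperature. Stopped with cold TCA, precipitate filtered and washed, then scintillation counted.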

Enterococcus faecalis [5] = experiment: Antibiofilm activity against Enterococcus faecalis ATCC 29212 assessed as inhibition of biofilm formation at 0.5 times MIC after 24 hrs by crystal violet staining based assay relative to control; type: functional; design: scale not given: the % may be the effect or the level left; outline: as §1
[6] = Toxicity in CD1 mouse assessed as effect on sodium level at 50 mg/kg, ip administered as single dose measured after 24 hrs; type: organism-based; settings: in vivo
Outline: (§2)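 Male CD-1 mice, 8 weeks, 32–37 g, n = 10 per dose. Single IP injection at 5, 20 or 50 mg/kg in 0.9% saline, filter-sterilized; saline vehicle group. Blood taken by cardiac puncture 24 h later. 14 plasma markers measured on a chemistry panel, reported as mean ± SE. Toxicity judged by significance versus controls, normal ranges, dose-dependence and consistency across organ markers.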

Bacillus subtilis = experiment: Antimicrobial activity against Bacillus subtilis ATCC 6623 assessed as bacterial growth inhibitions by CLSI protocol based microdilution method; type: functional
Outline: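 Broth microdilution starting at 50 µg/ml with 2-fold serial dilutions; run in triplicate.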

[7] = Toxicity in CD1 mouse assessed as effect on total bilirubin level at 50 mg/kg, ip administered as single dose measured after 24 hrs; type: organism-based; settings: in vivo; outline: as §2
[8] = Toxicity in CD1 mouse assessed as effect on creatine level at 50 mg/kg, ip administered as single dose measured after 24 hrs; type: organism-based; settings: in vivo; outline: as §2
[9] = Toxicity in CD1 mouse assessed as effect on pancreatic amylase level at 50 mg/kg, ip administered as single dose measured after 24 hrs; type: organism-based; settings: in vivo; outline: as §2
Enterococcus faecium [10] = experiment: Antimicrobial activity against vancomycin-resistant Enterococcus faecium clinical isolate 1091282 by CLSI-based broth microdilution assay; type: functional
Staphylococcus aureus [11] = experiment: Inhibition of lipid synthesis in Staphylococcus aureus ATCC 29213 at 0.25 times MIC measured by liquid scintillation counter; type: functional
Outline: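 Early-exponential cells in CAMHBII with drug in triplicate. Lipids extracted with chloroform/water, centrifuged, organic phase dried, then scintillation counted.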

Staphylococcus aureus [12] = experiment: Antibacterial activity against vancomycin-intermediate susceptible Staphylococcus aureus ATCC 25923 assessed as bacterial growth inhibition by measuring fold increase in MIC between 14 passages by broth dilution method; type: functional
Enterococcus faecium [13] = experiment: Antimicrobial activity against vancomycin-resistant Enterococcus faecium clinical isolate 1094112 by CLSI-based broth microdilution assay; type: functional
[14] = Toxicity in CD1 mouse assessed as effect on total protein level at 50 mg/kg, ip administered as single dose measured after 24 hrs; type: organism-based; settings: in vivo; outline: as §2
Enterococcus faecalis [15] = experiment: Antimicrobial activity against vancomycin-susceptible Enterococcus faecalis ATCC 29212 assessed as bacterial growth inhibitions by CLSI protocol based microdilution method
[16] = Toxicity in CD1 mouse assessed as effect on alkaline phosphatase level in blood at 50 mg/kg, ip administered as single dose measured after 24 hrs; type: organism-based; settings: in vivo; outline: as §2
Staphylococcus aureus [17] = experiment: Antibacterial activity against methicillin resistant Staphylococcus aureus ATCC 700699 persisters assessed as reduction in viability at 4 times MIC measured within 4 hrs by colony counting method; type: functional; settings: time hrs <=4
Outline: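 Stationary-phase S. aureus from overnight CAMHB culture (35 °C, 200 rpm), washed thrice in PBS, diluted to ~5 × 10^8 CFU/ml. Incubated with antibiotic at 35 °C, 200 rpm. Aliquots taken at set times, washed, serially diluted in PBS, drop-plated (6 × 6) on TSA with 5% sheep blood. Colonies counted after 18–20 h at 35 °C. Triplicates.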

Staphylococcus aureus [18] = experiment: Antimicrobial activity against Staphylococcus aureus ATCC 29213 assessed as inhibition of cell wall synthesis at 2 times MIC measured by liquid scintillation counter; type: functional
Outline: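 Early-exponential cells resuspended in M9 minimal medium, drug (40x stock) in triplicate, 30 min pre-incubation at 37 °C. [14C]N-acetylglucosamine 0.4 µCi/reaction for 45 min at 37 °C. Stopped with 8% SDS, heated 95 °C 30 min, spotted on nitrocellulose, washed with 0.1% SDS, then scintillation counted.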

Enterococcus faecalis [19] = experiment: Antibiofilm activity against Enterococcus faecalis ATCC 29212 assessed as destruction of biofilm formation at 1 times MIC after 24 hrs by crystal violet staining based assay relative to control; type: functional; outline: as §1
[20] = Toxicity in CD1 mouse assessed as effect on kidney 50 mg/kg, ip administered as single dose measured after 24 hrs by TUNEL assay; type: organism-based; settings: in vivo
Outline: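 Male CD-1 mice, single IP 50 mg/kg in saline; saline control. Acetaminophen 300 mg/kg and cisplatin 20 mg/kg IP as positive controls. At 24 h, liver and kidney paraffin-embedded, 5-µm sections, TUNEL stained with DAPI counterstain, imaged by fluorescence microscopy.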

Enterococcus faecalis [21] = experiment: Antibiofilm activity against Enterococcus faecalis ATCC 29212 assessed as inhibition of biofilm formation at 2 times MIC after 24 hrs by crystal violet staining based assay relative to control; type: functional; design: scale not given: the % may be the effect or the level left; outline: as §1
[22] = Selectivity index, ratio of IC50 for cytotoxicity against human HEK-293T cells to MIC of antimicrobial activity against methicillin-susceptible Staphylococcus aureus ATCC 25923; type: toxicity, cell-based; settings: read-out: Selectivity Index
Enterococcus faecalis [23] = experiment: Antibiofilm activity against Enterococcus faecalis ATCC 29212 assessed as destruction of biofilm formation at 2 times MIC after 24 hrs by crystal violet staining based assay relative to control; type: functional; outline: as §1
[24] = Toxicity in CD1 mouse assessed as effect on globulin level at 50 mg/kg, ip administered as single dose measured after 24 hrs; type: organism-based; settings: in vivo; outline: as §2
Enterococcus faecium [25] = experiment: Antimicrobial activity against vancomycin-resistant Enterococcus faecium clinical isolate 1091720 by CLSI-based broth microdilution assay; type: functional
Staphylococcus aureus [26] = experiment: Antimicrobial activity against methicillin-susceptible Staphylococcus aureus ATCC 25923 assessed as bacterial growth inhibitions by CLSI protocol based microdilution method; type: functional

**Q.** For `O=C(O)c1ccc(-n2cc(CNc3cc(F)cc(C(F)(F)F)c3)c(-c3ccc(C(F)(F)F)cc3)n2)cc1`, which MIC (Enterococcus faecium [1]) is on record?
**A.** The MIC was 4 µg/mL (≈ 7.64 µM).

**Q.** What about the MIC (Enterococcus faecium [2]) of the same compound?
**A.** The MIC was 0.78 µg/mL (≈ 1.49 µM).

**Q.** What about the Activity (Staphylococcus aureus [3]) of the same compound?
**A.** Its Activity is 55%.

**Q.** What about the “inhibition (INH)” value (Staphylococcus aureus [4]) of the same compound?
**A.** Its value is 15.5%.

**Q.** And the Activity (Enterococcus faecalis [5])?
**A.** The Activity was 75%.

**Q.** And the Activity [6]?
**A.** Its Activity is “Non-Toxic”.

**Q.** What about the MIC (Bacillus subtilis) of the same compound?
**A.** Its MIC is 0.78 µg/mL (≈ 1.49 µM).

**Q.** And the Activity [7]?
**A.** The Activity was “Non-Toxic”.

**Q.** And the Activity [8]?
**A.** The Activity was “Non-Toxic”.

**Q.** What about the Activity [9] of the same compound?
**A.** The Activity was “Non-Toxic”.

**Q.** And the MIC (Enterococcus faecium [10])?
**A.** Its MIC is 2 µg/mL (≈ 3.82 µM).

**Q.** What about the “inhibition (INH)” value (Staphylococcus aureus [11]) of the same compound?
**A.** The value was 20.7%.

**Q.** What about the “fold change (FC)” value (Staphylococcus aureus [12]) of the same compound?
**A.** The value was 2.

**Q.** And the MIC (Enterococcus faecium [13])?
**A.** Its MIC is 4 µg/mL (≈ 7.64 µM).

**Q.** What about the Activity [14] of the same compound?
**A.** Its Activity is “Non-Toxic”.

**Q.** And the MIC (Enterococcus faecalis [15])?
**A.** Its MIC is 1.56 µg/mL (≈ 2.98 µM).

**Q.** What about the Activity [16] of the same compound?
**A.** The Activity was “Non-Toxic”.

**Q.** What about the Activity (Staphylococcus aureus [17]) of the same compound?
**A.** The Activity was 2 log10CFU/ml.

**Q.** And the “inhibition (INH)” value (Staphylococcus aureus [18])?
**A.** The value was 39.5%.

**Q.** And the Activity (Enterococcus faecalis [19])?
**A.** Its Activity is 75%.

**Q.** What about the Activity [20] of the same compound?
**A.** Its Activity is “Non-Toxic”.

**Q.** What about the Activity (Enterococcus faecalis [21]) of the same compound?
**A.** Its Activity is 90%.

**Q.** What about the selectivity ratio [22] of the same compound?
**A.** Its selectivity ratio is 13.

**Q.** What about the Activity (Enterococcus faecalis [23]) of the same compound?
**A.** Its Activity is 85%.

**Q.** What about the Activity [24] of the same compound?
**A.** The Activity was “Non-Toxic”.

**Q.** What about the MIC (Enterococcus faecium [25]) of the same compound?
**A.** Its MIC is 4 µg/mL (≈ 7.64 µM).

**Q.** And the MIC (Staphylococcus aureus [26])?
**A.** The MIC was 0.39 µg/mL (≈ 0.745 µM).
